Here are results for 45 compounds from ChEMBL document CHEMBL1127029, “Synthesis and evaluation of 2-pyridinone derivatives as specific HIV-1 reverse transcriptase inhibitors. 3. Pyridyl and phenyl analogs of 3-aminopyridin-2(1H)-one” (J Med Chem, 1993).

pIC50: −log10 of the molar value. Where a name gives a salt, the structure may show the parent alone.

One assay relates to MT4. Briefly: Cell culture inhibitory concentration against spread of HIV-I infection in MT-4 cells was determined. Conditions: Homo sapiens, read-out: CIC95. Type of assay: functional. The method, boiled down: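 Spread of HIV-1 infection in MT-4 cell culture; the read-out is HIV-1 p24 core antigen by ELISA. The value is the lowest concentration giving ≥95% inhibition of infection spread (CIC95).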
In the case of `CCc1cc(NCc2ccccc2OC)c(O)nc1C`, the IC95 turned out to be 400 nM.

Consider `CCOCn1c(Sc2ccccc2)c(CC)c(=O)[nH]c1=O`, for which the IC95 is 100 nM.

In the case of `CC(C)=CCN1Cc2cccc3[nH]c(=S)n(c23)C[C@@H]1C`, the IC95 is 200 nM.

As to `CCc1cc(NCc2cc(C)c(C)cc2OC)c(O)nc1C`, the IC95 turned out to be 13 nM.

`CCc1cc(NCc2cc(C)c(C)nc2OC)c(O)nc1C`: the IC95 worked out at 50 nM.

As for `CCc1cc(NCc2cccnc2OC)c(O)nc1C`, the IC95 worked out at 800 nM.

Turning to `CCc1cc(NCc2nc(C)c(C)cc2OC)c(O)nc1C`, the IC95 amounted to 100 nM.

On to `CCc1cc(NCc2cc(CC)c(C)nc2OC)c(O)nc1C`, for which the IC95 worked out at 13 nM.

For `CCNc1cccnc1N1CCN(C(=O)c2cc3cc(OC)ccc3[nH]2)CC1` [ATEVIRDINE MESYLATE], the IC95 turned out to be 1500 nM.

In the case of `CCc1cc(NCc2nc3c(Cl)ccc(Cl)c3o2)c(O)nc1C` [L-697661], the IC95 was 50 nM.

Take `Cc1ccnc2c1NC(=O)c1cccnc1N2C1CC1` [NEVIRAPINE]: the IC95 was determined as 100 nM.

A further assay concerns the target Human immunodeficiency virus type 1 reverse transcriptase (Human immunodeficiency virus 1, UniProt Q72547). As to the kind of experiment: In vitro inhibitory concentration against HIV-1 reverse transcriptase using rC-dG template primer.
Details: not given
The pIC50 is −log10 of the IC50, conventionally taken in molar units. A lower pIC50 goes with a high IC50. In turn, `CCc1cc(CNc2cc(CC)c(C)nc2O)c(O)nc1C` gave a pIC50 of 7.04.

In the case of `CCc1cc(NCc2nc3c(cc2OC)CCCC3)c(O)nc1C`, the pIC50 is 7.33.

The compound `CCc1cc(NCc2nc3c(cc2OC)CCC3)c(O)nc1C` had a pIC50 of 7.40. The pIC50 values of the last two compounds are within 0.2 log units of each other.

As to `CCc1cc(NCc2ccccc2[N+](=O)[O-])c(=O)[nH]c1C`, the pIC50 is 6.28. Against the preceding compound, the pIC50 is 1.12 log units lower.

The compound `CCc1cc(NCc2ccccc2COC)c(O)nc1C` gave a negative-log IC50 (pIC50) of 4.45.

The compound `CCc1cc(NCc2ccccc2OC)c(O)nc1C` gave a pIC50 of 6.58.

With `CCc1cc(NCc2cc3c(cc2OC)CCC3)c(=O)[nH]c1C`, the pIC50 is 7.40.

Compound `CCc1cc(NCc2nc(CC)c(C)cc2OC)c(O)nc1C` showed a pIC50 of 7.15.

`CCc1cc(NCc2ncccc2OC)c(=O)[nH]c1C` showed a negative-log IC50 (pIC50) of 5.81.

Regarding `CCOCn1c(Sc2ccccc2)c(CC)c(=O)[nH]c1=O`, the pIC50 was 7.49. Compared with the last compound, the pIC50 is 1.68 log units higher.

In the case of `CC(C)=CCN1Cc2cccc3[nH]c(=S)n(c23)C[C@@H]1C`, the pIC50 is 7.15.

Compound `CCc1cc(NCc2cnccc2OC)c(=O)[nH]c1C` had a pIC50 of 5.00.

The compound `CCc1ccc(OC)c(CNc2cc(CC)c(C)nc2O)c1` gave a negative-log IC50 (pIC50) of 7.49.

`CCc1cc(CCc2cc(CC)c(C)nc2OC)c(O)nc1C`: the pIC50 is 7.19. Against the preceding compound, the pIC50 is 0.30 log units lower.

Compound `CCc1ccc(CNc2cc(CC)c(C)nc2O)c(OC)c1` had a pIC50 of 6.29.

In turn, `CCc1cc(NCc2ccccc2N)c(O)nc1C` gave a pIC50 of 4.55.

The compound `CCc1cc(NCc2ccccc2C(F)(F)F)c(=O)[nH]c1C` showed a pIC50 of 4.90.

Compound `CCc1ccccc1CNc1cc(CC)c(C)[nH]c1=O` gave a pIC50 of 5.16.

In the case of `CCc1cc(NCc2cc(C)c(C)cc2OC)c(O)nc1C`, the negative logarithm of the IC50 (pIC50) is 8.10.

Regarding `CCc1cc(CCc2nc3ccccc3o2)c(O)nc1C`, the pIC50 is 7.70.

`CCc1cc(CNc2cc(CC)c(C)[nH]c2=O)c(OC)cc1C` had a pIC50 of 7.48.

Take `CCc1cc(CCc2cc(CC)c(C)nc2O)c(O)nc1C`: the pIC50 was 6.40.

On to `CCc1cc(NCc2cc3c(nc2OC)CCCC3)c(O)nc1C`, for which the pIC50 was 7.46.

The compound `CCc1cc(NCc2cc(C)c(C)nc2OC)c(O)nc1C` showed a pIC50 of 8.05.

Compound `CCc1cc(NCc2cccc(C)c2OC)c(O)nc1C` gave a pIC50 of 5.42.

Compound `CCc1cc(NCc2cc3ccccc3nc2OC)c(O)nc1C` had a negative logarithm of the IC50 (pIC50) of 7.47.

`CCc1cc(NCc2ccncc2OC)c(=O)[nH]c1C` showed a pIC50 of 3.96.

Regarding `CCOc1ccccc1CNc1cc(CC)c(C)nc1O`, the pIC50 was 6.46.

Compound `CCc1cc(NCc2ccccc2C#N)c(=O)[nH]c1C` had a pIC50 of 6.10.

In turn, `CCc1cc(NCc2ccccc2O)c(=O)[nH]c1C` gave a pIC50 of 5.34.

Take `CCc1cc(NCc2cccnc2OC)c(O)nc1C`: the negative logarithm of the IC50 (pIC50) is 6.17.

`CCc1cc(NCc2nc(C)c(C)cc2OC)c(O)nc1C` gave a negative logarithm of the IC50 (pIC50) of 7.15.

As to `CCc1cc(NCc2ccc(OC)cc2)c(O)nc1C`, the pIC50 is 5.12.

As to `CCc1cc(NCc2ccccc2Cl)c(O)nc1C`, the pIC50 is 5.84. Compared with the last compound, the pIC50 is 0.72 log units higher.

`CCc1cc(NCc2ccccc2C)c(O)nc1C`: the pIC50 was 5.66.

In turn, `CCc1cc(NCc2cccc(OC)c2)c(=O)[nH]c1C` gave a pIC50 of 5.90.

In the case of `CCc1cc(NCc2cc(CC)c(C)nc2OC)c(O)nc1C`, the pIC50 is 7.72.

In turn, `CCc1cc(NCc2c(C)cccc2OC)c(=O)[nH]c1C` showed a pIC50 of 5.89. Compared with the last compound, the pIC50 is 1.83 log units lower.

For the compound `CCc1cc(NCc2ccccc2F)c(O)nc1C`, the pIC50 is 5.85.

In turn, `CCc1cc(NCc2ccccc2SC)c(=O)[nH]c1C` gave a pIC50 of 5.82.

In the case of `CCc1cc(NCc2ccc(C)cc2OC)c(O)nc1C`, the pIC50 is 7.49. Compared with the last compound, the pIC50 is 1.67 log units higher.

Consider `CCc1cc(NCc2cc(C)ccc2OC)c(O)nc1C`, for which the pIC50 is 7.64.
